Test results published in ChEMBL document CHEMBL3400052, “Development of a time-resolved fluorescence probe for evaluation of competitive binding to the cholecystokinin 2 receptor” (Bioorg Med Chem, 2015).
The source made the active and inactive calls. The calls are words filed in the database; no cut-off is given here. Where a SMILES comes first, the peptide text is derived from it. [ ]: non-standard residue; d: D form. The star is where a group is joined. Hexanoyl(6-N3) = [N-]=[N+]=NCCCCCC(=O)*; Azidoacetyl = [N-]=[N+]=NCC(=O)*; X1 = C#CCCCCOCCOCCOCCOCCOCC(=O)*; Nle = CCCC[C@H](N)C(=O)O

How the values were obtained:
[1] = biological target: T1, Gastrin/cholecystokinin type B receptor (Homo sapiens, UniProt P32239); assay: (§1) Displacement of Eu-DTPA-PEGO-CCK4 from human cholecystokinin 2 receptor overexpressed in HEK-293 cells co-expressing human MC4R after 1 hr by time resolved fluorescence-based competition binding assay; assay type: cell-based, HEK293
T1 sequence (P32239 whole entry): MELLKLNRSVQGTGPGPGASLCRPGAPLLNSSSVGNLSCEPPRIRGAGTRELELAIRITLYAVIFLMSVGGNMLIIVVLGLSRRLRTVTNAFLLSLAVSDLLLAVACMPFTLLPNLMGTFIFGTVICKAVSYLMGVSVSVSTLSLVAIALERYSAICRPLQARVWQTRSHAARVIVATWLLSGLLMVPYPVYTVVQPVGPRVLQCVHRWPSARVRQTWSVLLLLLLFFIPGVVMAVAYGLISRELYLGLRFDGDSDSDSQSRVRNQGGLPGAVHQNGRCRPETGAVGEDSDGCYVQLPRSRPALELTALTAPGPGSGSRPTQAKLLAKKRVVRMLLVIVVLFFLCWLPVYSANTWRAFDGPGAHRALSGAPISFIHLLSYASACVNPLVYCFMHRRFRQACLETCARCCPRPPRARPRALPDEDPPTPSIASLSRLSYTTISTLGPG
Summary of the method: (§2)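 HEK-293 cells engineered to co-express hCCK2R and hMC4R, grown in DMEM/10% FBS with zeocin and geneticin, seeded 240,000 per well in six-well plates. Each well received binding buffer (DMEM, HEPES, BSA, 1,10-phenanthroline, leupeptin, bacitracin, pH 7.4) containing 15 nM Eu probe plus competitor at 10^-12 to 10^-5 M. Incubation 1 h at 37 °C, then scraping, three washes, Enhancement Solution 1 h at 37 °C, Eu TRF read.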

[2] = biological target: T2, Gastrin/cholecystokinin type B receptor (Homo sapiens) (UniProt P32239); assay: Displacement of Eu-DTPA-PEGO-CCK4 from human cholecystokinin 2 receptor overexpressed in HEK-293 cells co-expressing human MC4R after 1 hr by time resolved fluorescence-based competition binding assay relative to acetylated […]; assay type: cell-based; conditions: HEK293
T2 sequence (whole entry): T1 sequence (P32239 whole entry)

[3] = Retention time of the compound by reverse phase HPLC analysis; assay type: physicochemical
[4] = Retention time of the compound by analytical HPLC method; assay type: physicochemical
[5] = biological target: T2, Gastrin/cholecystokinin type B receptor (Homo sapiens); assay: as §1; assay type: cell-based; conditions: HEK293; summary of the method: as §2

Retention_time [3] [min] | inhibition [5] | SMILES | Ki [1] [nM] | Ratio [2] | Retention_time [4] [min]
14.6 |  | CCCC[C@H](NC(=O)[C@H](Cc1c[nH]c2ccccc12)NC(=O)CN=[N+]=[N-])C(=O)N[C@@H](CC(=O)O)C(=O)N[C@@H](Cc1ccccc1)C(N)=O (Azidoacetyl-W[Nle]DF-NH2) |  |  | 
17.7 |  | CCCC[C@H](NC(=O)[C@H](Cc1c[nH]c2ccccc12)NC(=O)CCCCCN=[N+]=[N-])C(=O)N[C@@H](CC(=O)O)C(=O)N[C@@H](Cc1ccccc1)C(N)=O ({Hexanoyl(6-N3)}-W[Nle]DF-NH2) |  |  | 
13.3 |  | CCCC[C@H](NC(=O)[C@H](Cc1c[nH]c2ccccc12)NC(C)=O)C(=O)N[C@@H](CC(=O)O)C(=O)N[C@@H](Cc1ccccc1)C(N)=O (Ac-W[Nle]DF-NH2) | 6.1 | 1 | 17.47
16.9 |  | C#CCCCCOCCOCCOCCOCCOCC(=O)N[C@@H](Cc1c[nH]c2ccccc12)C(=O)N[C@@H](CCCC)C(=O)N[C@@H](CC(=O)O)C(=O)N[C@@H](Cc1ccccc1)C(N)=O (X1-W[Nle]DF-NH2) |  |  | 
22.9 |  | CCCC[C@H](NC(=O)[C@H](Cc1c[nH]c2ccccc12)NC(=O)COCC(=O)NCCCOCCOCCOCCCNC(=O)CN(CCN(CCN(CC(=O)O)CC(=O)O)CC(=O)O)CC(=O)O)C(=O)N[C@@H](CC(=O)O)C(=O)N[C@@H](Cc1ccccc1)C(N)=O |  |  | 

Further lines, the molecule ahead of its results:

SMILES | Retention_time [3] [min] | inhibition [5] | Ki [1] [nM] | Ratio [2] | Retention_time [4] [min]
CCCC[C@H](NC(=O)[C@H](Cc1c[nH]c2ccccc12)NC(=O)Cn1cc(CN(Cc2cn(CC(=O)N[C@@H](Cc3c[nH]c4ccccc34)C(=O)N[C@@H](CCCC)C(=O)N[C@@H](CC(=O)O)C(=O)N[C@@H](Cc3ccccc3)C(N)=O)nn2)Cc2cn(CC(=O)N[C@@H](Cc3c[nH]c4ccccc34)C(=O)N[C@@H](CCCC)C(=O)N[C@@H](CC(=O)O)C(=O)N[C@@H](Cc3ccccc3)C(N)=O)nn2)nn1)C(=O)N[C@@H](CC(=O)O)C(=O)N[C@@H](Cc1ccccc1)C(N)=O | 15.1 |  | 1.2 | 5 | 21.18
CCCC[C@H](NC(=O)[C@H](Cc1c[nH]c2ccccc12)NC(=O)CCCCCn1cc(COc2cc(OCc3cn(CCCCCC(=O)N[C@@H](Cc4c[nH]c5ccccc45)C(=O)N[C@@H](CCCC)C(=O)N[C@@H](CC(=O)O)C(=O)N[C@@H](Cc4ccccc4)C(N)=O)nn3)cc(OCc3cn(CCCCCC(=O)N[C@@H](Cc4c[nH]c5ccccc45)C(=O)N[C@@H](CCCC)C(=O)N[C@@H](CC(=O)O)C(=O)N[C@@H](Cc4ccccc4)C(N)=O)nn3)c2)nn1)C(=O)N[C@@H](CC(=O)O)C(=O)N[C@@H](Cc1ccccc1)C(N)=O | 16.6 |  | 3.7 | 2 | 22.42
NC(=O)[C@H](CO)NC(=O)CCCCCn1cc(CN(Cc2cn(CCCCCC(=O)N[C@@H](CO)C(N)=O)nn2)Cc2cn(CCCCCC(=O)N[C@@H](CO)C(N)=O)nn2)nn1 |  | inactive |  |  | 
CCCC[C@H](NC(=O)[C@H](Cc1c[nH]c2ccccc12)NC(=O)COCCOCCOCCOCCOCCCCc1cn(CCCCCCOc2cc(OCCCCCCn3cc(CCCCOCCOCCOCCOCCOCC(=O)N[C@@H](Cc4c[nH]c5ccccc45)C(=O)N[C@@H](CCCC)C(=O)N[C@@H](CC(=O)O)C(=O)N[C@@H](Cc4ccccc4)C(N)=O)nn3)cc(OCCCCCCn3cc(CCCCOCCOCCOCCOCCOCC(=O)N[C@@H](Cc4c[nH]c5ccccc45)C(=O)N[C@@H](CCCC)C(=O)N[C@@H](CC(=O)O)C(=O)N[C@@H](Cc4ccccc4)C(N)=O)nn3)c2)nn1)C(=O)N[C@@H](CC(=O)O)C(=O)N[C@@H](Cc1ccccc1)C(N)=O | 19.8 |  | 30 | 0.2 | 25.12
NC(=O)[C@H](CO)NC(=O)CCCCCn1cc(COc2cc(OCc3cn(CCCCCC(=O)N[C@@H](CO)C(N)=O)nn3)cc(OCc3cn(CCCCCC(=O)N[C@@H](CO)C(N)=O)nn3)c2)nn1 |  | inactive |  |  | 
